# Laboratory results as given in publication PMC5987874 (The Journal of General Physiology, 2018).
# Residue numbers refer to the chain shown, from its start. Like-named read-outs stand apart in the source and are kept apart here.
# Experiments:
# human Hv1 D185A-H193A = target: T1, human Hv1 D185A-H193A (Homo sapiens, UniProt Q96D96, D185A/H193A); assay: Whole-cell voltage clamp, Zn^2+ modulation of GAQ gating; format: cell-based
# T1 sequence (Q96D96 1-273 D185A/H193A): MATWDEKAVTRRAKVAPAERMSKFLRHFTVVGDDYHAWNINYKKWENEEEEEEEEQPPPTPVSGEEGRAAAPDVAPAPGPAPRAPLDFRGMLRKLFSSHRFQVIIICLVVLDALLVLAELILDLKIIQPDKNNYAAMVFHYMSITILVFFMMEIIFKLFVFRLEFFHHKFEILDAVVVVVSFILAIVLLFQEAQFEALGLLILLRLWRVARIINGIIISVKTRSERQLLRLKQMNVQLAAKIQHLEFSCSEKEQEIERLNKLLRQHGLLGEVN
# Procedure, shortened: (§1)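 Whole-cell patch clamp at ~21°C. Pipette and bath (mM): ~80 TMA-MeSO3, 100 Bis-Tris, 8 HCl, pH 6.5, 310–320 mOsm. ZnCl2 was diluted into bath solution and applied by gravity superfusion, at least 2 min per change. Test step voltage was set per construct from its V0.5. G_STEP = end-of-step current/(V−V_REV). Effect = 1 − G_Zn/G_control, fitted to the Hill equation. IC50 and nH are means ± SEM from separate cells. ΔpIC50 was tested by unpaired t test, P<0.05.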
# [1] = target: T2, human Hv1 H193A (H^3.71A) (Homo sapiens, UniProt Q96D96, H193A); conditions: ref Ramsey et al., 2006; cited from earlier work
# T2 sequence (Q96D96 1-273 H193A): T1 sequence (Q96D96 1-273 D185A/H193A) with A185D
# human Hv1 D130H-H140A = target: T3, human Hv1 D130H-H140A (Homo sapiens, UniProt Q96D96, D130H/H140A); assay: Whole-cell voltage clamp, Zn^2+ modulation of GAQ gating; format: cell-based
# T3 sequence (Q96D96 1-273 D130H/H140A): T1 sequence (Q96D96 1-273 D185A/H193A) with D130H, H140A, A185D, A193H
# Procedure, shortened: as §1
# [2] = target: T4, human Hv1 E119H-H140A-D185H-H193A (Homo sapiens, UniProt Q96D96, D185H/E119H/H140A/H193A); assay: as above; format: cell-based
# T4 sequence (Q96D96 1-273 E119H/H140A/D185H/H193A): T1 sequence (Q96D96 1-273 D185A/H193A) with E119H, H140A, A185H
# Procedure, shortened: as §1
# human Hv1 H140A-D185H = target: T5, human Hv1 H140A-D185H (Homo sapiens, UniProt Q96D96, D185H/H140A); assay: as above; format: cell-based
# T5 sequence (Q96D96 1-273 H140A/D185H): T1 sequence (Q96D96 1-273 D185A/H193A) with H140A, A185H, A193H
# Procedure, shortened: as §1
# [3] = target: T6, human Hv1 E196H (E^4.38H) (Homo sapiens, UniProt Q96D96, E196H); assay: as above; format: cell-based
# T6 sequence (Q96D96 1-273 E196H): T1 sequence (Q96D96 1-273 D185A/H193A) with A185D, A193H, E196H
# Procedure, shortened: as §1
# human Hv1 E119H-H140A = target: T7, human Hv1 E119H-H140A (Homo sapiens, UniProt Q96D96, E119H/H140A); assay: as above; format: cell-based
# T7 sequence (Q96D96 1-273 E119H/H140A): T1 sequence (Q96D96 1-273 D185A/H193A) with E119H, H140A, A185D, A193H
# Procedure, shortened: as §1
# [4] = read-out: IC50, fit of the mean data to a Hill function, Fig. 4D
# [5] = VSTEP 120 mV, calculated as log (IC50)
smiles,measurement,setting,value
"[Cl-].[Cl-].[Zn+2] [Zn^2+, ZnCl2]","nH, fit of the mean data to a Hill function",human Hv1 D185A-H193A; Fig. 4D,0.7
same,Hill value,human Hv1 D185A-H193A; VSTEP 140 mV,0.62
same,pIC50,"human Hv1 D185A-H193A; VSTEP 140 mV, calculated as log (IC50)",−3.88
same,IC50,human Hv1 D185A-H193A; [4],99.2 µM
same,decrease of Zn^2+ potency by single mutation,[1],10- to 30 fold
same,Mean ΔpIC50 = (pIC50_1 - pIC50_2),human Hv1 D130H-H140A; D130H-H140A vs H140A,0.01
same,"nH, fit of the mean data to a Hill function",human Hv1 D130H-H140A; Fig. 4C,0.5
same,Hill value,human Hv1 D130H-H140A; VSTEP 80 mV,0.58
same,pIC50,"human Hv1 D130H-H140A; VSTEP 80 mV, calculated as log (IC50)",−4.42
same,IC50,"human Hv1 D130H-H140A; read-out: IC50, fit of the mean data to a Hill function, Fig. 4C",39.7 µM
same,IC50,"human Hv1 D130H-H140A; read-out: Mean IC50 @ VSTEP, VSTEP 80 mV, pH 6.5, mean of fits in separate cells",41.5 µM
same,Mean ΔpIC50 = (pIC50_1 - pIC50_2),[2]; E119H-H140A-D185H-H193A vs E119H-H140A-H193A,−0.25
same,Mean ΔpIC50 = (pIC50_1 - pIC50_2),[2]; E119H-H140A-D185H-H193A vs H140A-D185H-H193A,1.75
same,Hill value,[2]; VSTEP 120 mV,0.72
same,pIC50,[2]; [5],−4.90
same,"nH, fit of the mean data to a Hill function",human Hv1 H140A-D185H; Fig. 4D,0.6
same,Mean ΔpIC50 = (pIC50_1 - pIC50_2),human Hv1 H140A-D185H; H140A-D185H vs D185H,−0.42
same,Mean ΔpIC50 = (pIC50_1 - pIC50_2),human Hv1 H140A-D185H; H140A-D185H vs H140A,0.54
same,Hill value,human Hv1 H140A-D185H; VSTEP 120 mV,0.81
same,pIC50,human Hv1 H140A-D185H; [5],−4.96
same,IC50,human Hv1 H140A-D185H; [4],18 µM
same,Mean ΔpIC50 = (pIC50_1 - pIC50_2),[3]; E196H vs WT,−0.43
same,Hill value,[3]; VSTEP 100 mV,0.63
same,pIC50,"[3]; VSTEP 100 mV, calculated as log (IC50)",−4.63
same,Mean ΔpIC50 = (pIC50_1 - pIC50_2),human Hv1 E119H-H140A; E119H-H140A vs H140A,1.81
same,"nH, fit of the mean data to a Hill function",human Hv1 E119H-H140A; Fig. 4A,1.2
same,Hill value,human Hv1 E119H-H140A; VSTEP 120 mV,2.09
same,pIC50,human Hv1 E119H-H140A; [5],6.23
same,IC50,"human Hv1 E119H-H140A; read-out: IC50, fit of the mean data to a Hill function, Fig. 4A",0.67 µM
